According to ChEMBL document CHEMBL1126705, “16 beta-([18F]fluoro)estrogens: systematic investigation of a new series of fluorine-18-labeled estrogens as potential imaging agents for estrogen-receptor-positive breast tumors” (J Med Chem, 1993):
Blank lines part the entries; values can stand above or below the compound they belong to.

What was measured:
Rattus norvegicus [1] = assay: Tested in vivo for the biodistribution in rat liver at 1 hour after intravenous dose of 50 microCi of drug in 10%ethanol saline; format: ADME, organism-based
Procedure, shortened: (§1)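 Immature (25-day-old) female Sprague-Dawley rats, ether-anesthetized, given the fluorine-18-labeled estrogen by femoral vein injection in 10% ethanol saline. […] Other groups were killed by decapitation at 1 or 3 h. Blood and organs were weighed and gamma-counted. Data are % injected dose/g, mean ± SD, typically n = 5 per group.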

Rattus norvegicus [2] = assay: Tested in vivo for the biodistribution in rat muscle at 1 hour after intravenous dose of 50 microCi of drug in 10%ethanol saline; format: ADME, organism-based, Muscle tissue; procedure, shortened: as §1
Rattus norvegicus [3] = assay: Tested in vivo for the biodistribution in blood of female rat at 1 hour after intravenous dose of 50 microCi of the drug and 15 u g of estradiol; format: ADME, organism-based
Rattus norvegicus [4] = assay: Tested in vivo for the biodistribution in rat bone at 1 hour after intravenous dose of 50 microCi of drug in 10%ethanol saline; format: ADME, organism-based, Bone element
Procedure, shortened: (§2)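 Ether-anesthetized 25-day-old female Sprague-Dawley rats (~40–53 g) got the [18F] tracer in 10% ethanol saline via femoral vein. Rats were decapitated at 1 or 3 h, and blood and organs were weighed and gamma-counted. Values are % injected dose/g as mean ± SD, n = 5 per time point.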

Rattus norvegicus [5] = assay: Tested in vivo for the biodistribution in rat ovaries at 1 hour after intravenous dose of 50 microCi of the drug and 15 ug of estradiol; format: ADME, organism-based, Female gonad; procedure, shortened: as §1
Rattus norvegicus [6] = assay: Tested in vivo for the biodistribution in rat uterus at 1 hour after intravenous dose of 50 microCi of drug in 10%ethanol saline; format: ADME, organism-based
Procedure, shortened: (§3)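 Female Sprague-Dawley rats, 25 days old (~40–53 g), ether-anesthetized, given the 18F-labeled estrogen iv via femoral vein in 10% ethanol saline. […] Others were sacrificed by decapitation at 1 or 3 h. Blood and organs were excised, weighed and gamma counted as % injected dose/g, mean ± SD, typically n = 5 (4–6).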

[7] = molecular target: T1, Estrogen receptor (Rattus norvegicus) (UniProt P06211+Q62986)
Rattus norvegicus [8] = assay: Tested in vivo for the biodistribution in rat uterus after 3 hours following an intravenous dose of 50 microCi of drug in 10%ethanol saline; format: ADME, organism-based; procedure, shortened: as §1
Rattus norvegicus [9] = assay: Tested in vivo for the biodistribution in rat kidney at 1 hour after intravenous dose of 50 microCi of the drug and 15 u g of estradiol; format: ADME, organism-based; procedure, shortened: as §1
[10] = Partition coefficient (logP); format: physicochemical; conditions: octanol/water
Procedure, shortened: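 Octanol/water log P estimated from log k'w measured by reversed-phase HPLC (Minick method) on a C8 silica column.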

Rattus norvegicus [11] = assay: Tested in vivo for the biodistribution in rat uterus at 1 hour after intravenous dose of 50 microCi of the drug and 15 ug of estradiol; format: ADME, organism-based; procedure, shortened: as §3
Rattus norvegicus [12] = assay: Tested in vivo for the biodistribution in rat ovaries after 3 hours following an intravenous dose of 50 microCi of drug in 10%ethanol saline; format: ADME, organism-based, Female gonad; procedure, shortened: as §1
Rattus norvegicus [13] = assay: Tested in vivo for the biodistribution in rat muscle at 1 hour after intravenous dose of 50 microCi of the drug and 15 ug of estradiol; format: ADME, organism-based, Muscle tissue; procedure, shortened: as §1
Rattus norvegicus [14] = assay: Tested in vivo for the biodistribution in rat uterus/blood at 1 hour after intravenous dose of 50 microCi of drug in 10%ethanol saline; format: ADME, organism-based; procedure, shortened: as §3
Rattus norvegicus [15] = assay: Tested in vivo for the biodistribution in blood of female rat at 1 hour after intravenous dose of 50 microCi of drug in 10%ethanol saline; format: ADME, organism-based; procedure, shortened: as §2
Rattus norvegicus [16] = assay: Tested in vivo for the biodistribution in blood of female rat after 3 hours following an intravenous dose of 50 microCi of drug in 10%ethanol saline; format: ADME, organism-based; procedure, shortened: as §2
Rattus norvegicus [17] = assay: Tested in vivo for the biodistribution in rat uterus/muscle after 3 hours following an intravenous dose of 50 microCi of drug in 10%ethanol saline; format: ADME, organism-based, Muscle tissue; procedure, shortened: as §3
Rattus norvegicus [18] = assay: Tested in vivo for the biodistribution in rat liver at 1 hour after intravenous dose of 50 microCi of the drug and 15 u g of estradiol; format: ADME, organism-based; procedure, shortened: as §1
Rattus norvegicus [19] = assay: Tested in vivo for the biodistribution in rat ovaries at 1 hour after intravenous dose of 50 microCi of drug in 10%ethanol saline; format: ADME, organism-based, Female gonad; procedure, shortened: as §1
Rattus norvegicus [20] = assay: Tested in vivo for the biodistribution in rat kidney after 3 hours following an intravenous dose of 50 microCi of drug in 10%ethanol saline; format: ADME, organism-based; procedure, shortened: as §2
Rattus norvegicus [21] = assay: Tested in vivo for the biodistribution in rat liver after 3 hours following an intravenous dose of 50 microCi of drug in 10%ethanol saline; format: ADME, organism-based; procedure, shortened: as §1
[22] = molecular target: T1, Estrogen receptor (Rattus norvegicus); remark: listed apart in the source
Rattus norvegicus [23] = assay: Tested in vivo for the biodistribution in rat muscle after 3 hours following an intravenous dose of 50 microCi of drug in 10%ethanol saline; format: ADME, organism-based, Muscle tissue; procedure, shortened: as §1
Rattus norvegicus [24] = assay: Tested in vivo for the biodistribution in rat uterus/blood after 3 hours following an intravenous dose of 50 microCi of drug in 10%ethanol saline; format: ADME, organism-based; procedure, shortened: as §3
Rattus norvegicus [25] = assay: Tested in vivo for the biodistribution in rat kidney at 1 hour after intravenous dose of 50 microCi of drug in 10%ethanol saline; format: ADME, organism-based; procedure, shortened: as §2
[26] = molecular target: T2, Sex hormone-binding globulin (Homo sapiens) (UniProt P04278); assay: Relative binding affinity against sex steroid binding protein (SBP)
T2 sequence (whole entry): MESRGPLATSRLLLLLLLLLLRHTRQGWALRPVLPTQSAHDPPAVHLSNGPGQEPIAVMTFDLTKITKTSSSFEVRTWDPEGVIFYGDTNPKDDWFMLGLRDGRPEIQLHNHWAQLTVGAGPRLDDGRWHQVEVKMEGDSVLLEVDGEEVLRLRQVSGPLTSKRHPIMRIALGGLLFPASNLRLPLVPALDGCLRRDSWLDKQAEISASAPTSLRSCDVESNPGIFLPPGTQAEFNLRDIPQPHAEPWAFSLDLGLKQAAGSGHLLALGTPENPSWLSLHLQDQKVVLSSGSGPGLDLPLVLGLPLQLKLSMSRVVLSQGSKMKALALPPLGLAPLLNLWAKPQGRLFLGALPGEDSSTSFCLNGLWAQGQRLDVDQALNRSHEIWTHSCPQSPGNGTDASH

[27] = molecular target: T3, Alpha-fetoprotein (Rattus norvegicus) (UniProt P02773); assay: Relative binding affinity for Alphafetoprotein
T3 sequence (whole entry): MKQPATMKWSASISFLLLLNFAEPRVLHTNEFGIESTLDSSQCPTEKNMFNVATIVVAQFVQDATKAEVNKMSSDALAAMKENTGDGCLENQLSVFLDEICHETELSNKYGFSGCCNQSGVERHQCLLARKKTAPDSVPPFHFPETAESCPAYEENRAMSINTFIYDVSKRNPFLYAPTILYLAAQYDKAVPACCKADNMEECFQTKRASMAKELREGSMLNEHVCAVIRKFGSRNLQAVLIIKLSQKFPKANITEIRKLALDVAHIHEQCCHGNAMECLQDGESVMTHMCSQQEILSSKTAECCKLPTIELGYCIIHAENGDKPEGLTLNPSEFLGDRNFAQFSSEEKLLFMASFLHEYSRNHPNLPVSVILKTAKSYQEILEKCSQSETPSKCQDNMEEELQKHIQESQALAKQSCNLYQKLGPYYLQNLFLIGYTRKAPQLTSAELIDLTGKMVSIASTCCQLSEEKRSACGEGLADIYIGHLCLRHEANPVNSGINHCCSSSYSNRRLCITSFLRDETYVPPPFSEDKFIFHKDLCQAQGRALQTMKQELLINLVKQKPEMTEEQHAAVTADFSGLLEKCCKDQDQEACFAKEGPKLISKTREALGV

Rattus norvegicus [28] = assay: Tested in vivo for the biodistribution in rat bone at 1 hour after intravenous dose of 50 microCi of the drug and 15 ug of estradiol; format: ADME, organism-based, Bone element
Rattus norvegicus [29] = assay: Tested in vivo for the biodistribution in rat thymus at 1 hour after intravenous dose of 50 microCi of the drug and 15 ug of estradiol; format: ADME, organism-based; procedure, shortened: as §1
Rattus norvegicus [30] = assay: Tested in vivo for the biodistribution in rat thymus at 1 hour after intravenous dose of 50 microCi of drug in 10%ethanol saline; format: ADME, organism-based; procedure, shortened: as §1
Rattus norvegicus [31] = assay: Tested in vivo for the biodistribution in rat fat at 1 hour after intravenous dose of 50 microCi of the drug and 15 ug of estradiol; format: ADME, organism-based, Adipose tissue
Rattus norvegicus [32] = assay: Tested in vivo for the biodistribution in rat fat after 3 hours following an intravenous dose of 50 microCi of drug in 10%ethanol saline; format: ADME, organism-based, Adipose tissue; procedure, shortened: as §2
Rattus norvegicus [33] = assay: Tested in vivo for the biodistribution in rat uterus/muscle at 1 hour after intravenous dose of 50 microCi of the drug and 15 ug of estradiol; format: ADME, organism-based, Muscle tissue; procedure, shortened: as §3
Rattus norvegicus [34] = assay: Tested in vivo for the biodistribution in rat thymus after 3 hours following an intravenous dose of 50 microCi of drug in 10%ethanol saline; format: ADME, organism-based; procedure, shortened: as §1
Rattus norvegicus [35] = assay: Tested in vivo for the biodistribution in rat bone after 3 hours following an intravenous dose of 50 microCi of drug in 10%ethanol saline; format: ADME, organism-based, Bone element; procedure, shortened: as §2
Rattus norvegicus [36] = assay: Tested in vivo for the biodistribution in rat fat at 1 hour after intravenous dose of 50 microCi of drug in 10%ethanol saline; format: ADME, organism-based, Adipose tissue; procedure, shortened: as §2
Rattus norvegicus [37] = assay: Tested in vivo for the biodistribution in rat uterus/muscle at 1 hour after intravenous dose of 50 microCi of drug in 10%ethanol saline; format: ADME, organism-based, Muscle tissue; procedure, shortened: as §3
Rattus norvegicus [38] = assay: Tested in vivo for the biodistribution in rat uterus/blood at 1 hour after intravenous dose of 50 microCi of the drug and 15 ug of estradiol; format: ADME, organism-based; procedure, shortened: as §3

Injected (Rattus norvegicus [1]): 4.023%
Injected (Rattus norvegicus [2]): 0.725%
Injected (Rattus norvegicus [3]): 0.227%
Injected (Rattus norvegicus [4]): 1.365%
Injected (Rattus norvegicus [5]): 1.712%
Injected (Rattus norvegicus [6]): 8.2%
BSI [7]: 189
Injected (Rattus norvegicus [8]): 9.09%
Injected (Rattus norvegicus [9]): 0.709%
logP [10]: 4.12
Injected (Rattus norvegicus [11]): 0.88%
Injected (Rattus norvegicus [12]): 3.115%
Injected (Rattus norvegicus [13]): 0.262%
Injected (Rattus norvegicus [14]): 33.61%
Injected (Rattus norvegicus [15]): 0.264%
Injected (Rattus norvegicus [16]): 0.144%
Injected (Rattus norvegicus [17]): 23.55%
Injected (Rattus norvegicus [18]): 3.888%
Injected (Rattus norvegicus [19]): 3.934%
Injected (Rattus norvegicus [20]): 1.03%
Injected (Rattus norvegicus [21]): 4.003%
NSB [22]: 2.43
Injected (Rattus norvegicus [23]): 0.382%
Injected (Rattus norvegicus [24]): 64.53%
Injected (Rattus norvegicus [25]): 1.886%
relative binding affinity (RBA) [26]: 11
relative binding affinity (RBA) [27]: 0.147
Injected (Rattus norvegicus [28]): 1.037%
Injected (Rattus norvegicus [29]): 0.277%
Injected (Rattus norvegicus [30]): 0.815%
Injected (Rattus norvegicus [31]): 2.174%
Injected (Rattus norvegicus [32]): 1.805%
Injected (Rattus norvegicus [33]): 3.5%
Injected (Rattus norvegicus [34]): 0.493%
Injected (Rattus norvegicus [35]): 1.606%
Injected (Rattus norvegicus [36]): 3.375%
Injected (Rattus norvegicus [37]): 11.41%
Injected (Rattus norvegicus [38]): 4.03%
SMILES: C#C[C@]1(O)[C@@H](F)C[C@H]2[C@@H]3CCc4cc(O)ccc4[C@H]3[C@@H](CC)C[C@@]21C

BSI [7]: 648
logP [10]: 3.9
NSB [22]: 2.1
relative binding affinity (RBA) [26]: 40.8
relative binding affinity (RBA) [27]: 1.21
SMILES: CCC1C[C@]2(C)[C@@H](O)CC[C@H]2[C@@H]2CCc3cc(O)ccc3[C@@H]12 (stereo partly specified)

logP [10]: 3.42
relative binding affinity (RBA) [26]: 1.81
relative binding affinity (RBA) [27]: 3.51
SMILES: C#C[C@]1(O)CC[C@H]2[C@@H]3CCc4cc(O)ccc4[C@H]3CC[C@@]21C [ETHINYL ESTRADIOL]

BSI [7]: 331
logP [10]: 4.28
NSB [22]: 2.86
relative binding affinity (RBA) [26]: 41.2
relative binding affinity (RBA) [27]: 0.347
SMILES: C#C[C@]1(O)CC[C@H]2[C@@H]3CCc4cc(O)ccc4[C@H]3C(CC)C[C@@]21C (stereo partly specified)
